Values after ≈ are worked out from the molar mass of the structure shown.
Legend:
Assay type in all cases: functional
[1] = test system: Staphylococcus epidermidis; assay: Antimicrobial activity against Staphylococcus epidermidis E1 incubated in CAMHB medium for 20 hrs by two-fold microbroth dilution method; settings: E1, 20 h
In short: (§1)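 Clinical isolates and ATCC strains, purified by plate activation and used fresh; inoculum about 5×10^5 CFU/ml final. Grown in CAMHB at 35 °C for 20 h.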

[2] = test system: Staphylococcus aureus; assay: Antimicrobial activity against constitutively erythromycin resistant Staphylococcus aureus PU20 expressing c-ermC incubated in CAMHB medium for 20 hrs by two-fold microbroth dilution method; settings: PU20, 20 h
In short: (§2)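 Purified fresh Staphylococcus isolate at about 5×10^5 CFU/ml final in CAMHB, 35 °C for 20 h. […] Each run included ATCC strains and reference antibiotics as QC, plus an antibiotic-free growth control.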

[3] = test system: Streptococcus pneumoniae; assay: Antimicrobial activity against mef-encoded erythromycin resistant Streptococcus pneumoniae PU09 incubated in CAMHB medium for 20 to 24 hrs by two-fold microbroth dilution method
[4] = test system: Staphylococcus aureus; assay: Antimicrobial activity against inducibly erythromycin-resistant Staphylococcus aureus PU32 expressing i-ermA incubated in CAMHB medium for 20 hrs by two-fold microbroth dilution method; settings: PU32, 20 h; in short: as §2
[5] = test system: Staphylococcus aureus; assay: Antimicrobial activity against inducibly erythromycin resistant Staphylococcus aureus PU64 expressing i-ermA incubated in CAMHB medium for 20 hrs by two-fold microbroth dilution method; settings: PU64, 20 h; in short: as §2
[6] = test system: Streptococcus pyogenes; assay: Antimicrobial activity against constitutively erythromycin resistant Streptococcus pyogenes A2 expressing c-erm incubated in CAMHB medium for 20 to 24 hrs by two-fold microbroth dilution method
In short: (§3)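 Purified fresh Streptococcus isolate at about 5×10^5 CFU/ml final in CAMHB with 5% horse serum, 35 °C for 20–24 h. […] Each run included ATCC strains and reference antibiotics as QC, plus an antibiotic-free growth control.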

[7] = test system: Streptococcus pyogenes; assay: Antimicrobial activity against erythromycin-susceptible Streptococcus pyogenes A3 incubated in CAMHB medium for 20 to 24 hrs by two-fold microbroth dilution method
[8] = test system: Streptococcus pneumoniae; assay: Antimicrobial activity against constitutively erythromycin resistant Streptococcus pneumoniae PU27 expressing c-erm incubated in CAMHB medium for 20 to 24 hrs by two-fold microbroth dilution method; in short: as §3
[9] = test system: Staphylococcus aureus; assay: Antimicrobial activity against erythromycin-susceptible Staphylococcus aureus ATCC 29213 incubated in CAMHB medium for 20 hrs by two-fold microbroth dilution method; settings: ATCC 29213, 20 h; in short: as §1
[10] = test system: Streptococcus pneumoniae; assay: Antimicrobial activity against erythromycin-susceptible Streptococcus pneumoniae ATCC 49619 incubated in CAMHB medium for 20 to 24 hrs by two-fold microbroth dilution method
[11] = test system: Staphylococcus aureus; assay: Antimicrobial activity against inducibly erythromycin-resistant and methicillin resistant Staphylococcus aureus PU32 expressing i-ermA incubated in CAMHB medium for 20 hrs by two-fold microbroth dilution method; settings: PU32, 20 h
In short: (§4)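 Purified fresh Staphylococcus isolate at about 5×10^5 CFU/ml final in CAMHB, 35 °C for 20 h. Each run included ATCC strains and reference antibiotics as QC, plus an antibiotic-free growth control.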

[12] = test system: Streptococcus pneumoniae; assay: Ratio of MBC to MIC for mef-encoded erythromycin resistant Streptococcus pneumoniae PU09
[13] = test system: Streptococcus pneumoniae; assay: Bactericidal activity against erythromycin-susceptible Streptococcus pneumoniae ATCC 49619 assessed as reduction in colony formation incubated in CAMHB medium for 20 to 24 hrs followed by 24 hrs subculturing in the medium without test compound
[14] = test system: Streptococcus pneumoniae; assay: Bactericidal activity against mef-encoded erythromycin resistant Streptococcus pneumoniae PU09 assessed as reduction in colony formation incubated in CAMHB medium for 20 to 24 hrs followed by 24 hrs subculturing in the medium without test compound
[15] = test system: Staphylococcus aureus; assay: Bactericidal activity against constitutively erythromycin resistant and methicillin-resistant Staphylococcus aureus PU20 expressing c-ermC assessed as reduction in colony formation incubated in CAMHB medium for 20 hrs followed by 24 hrs subculturing in the medium without test compound
[16] = test system: Staphylococcus aureus; assay: Antimicrobial activity against constitutively erythromycin resistant and methicillin resistant Staphylococcus aureus PU20 expressing c-ermC incubated in CAMHB medium for 20 hrs by two-fold microbroth dilution method; settings: PU20, 20 h; in short: as §4
[17] = test system: Streptococcus pyogenes; assay: Antimicrobial activity against inducibly erythromycin resistant Streptococcus pyogenes 01-968 expressing i-ermA incubated in CAMHB medium for 20 to 24 hrs by two-fold microbroth dilution method
[18] = test system: Streptococcus pneumoniae; assay: Ratio of MBC to MIC for erythromycin-susceptible Streptococcus pneumoniae ATCC 49619
[19] = test system: Haemophilus influenzae; assay: Bactericidal activity against azithromycin-susceptible Haemophilus influenzae ATCC 49247 assessed as reduction in colony formation incubated in HTM broth medium for 20 to 24 hrs followed by 24 hrs subculturing in the medium without test compound
[20] = test system: Haemophilus influenzae; assay: Antimicrobial activity against azithromycin-susceptible Haemophilus influenzae ATCC 49247 incubated in HTM broth medium for 20 to 24 hrs by two-fold microbroth dilution method
[21] = test system: Streptococcus pyogenes; assay: Bactericidal activity against inducibly erythromycin resistant Streptococcus pyogenes 01-968 expressing i-ermA assessed as reduction in colony formation incubated in CAMHB medium for 20 to 24 hrs followed by 24 hrs subculturing in the medium without test compound
[22] = test system: Haemophilus influenzae; assay: Ratio of MBC to MIC for azithromycin-susceptible Haemophilus influenzae ATCC 49247
[23] = test system: Staphylococcus aureus; assay: Bactericidal activity against inducibly erythromycin-resistant and methicillin resistant Staphylococcus aureus PU32 expressing i-ermA assessed as reduction in colony formation incubated in CAMHB medium for 20 hrs followed by 24 hrs subculturing in the medium without test compound
[24] = test system: Streptococcus pyogenes; assay: Ratio of MBC to MIC for inducibly erythromycin resistant Streptococcus pyogenes 01-968 expressing i-ermA

SMILES	MIC [1] [µg/mL]	MIC [2] [µg/mL]	MIC [3] [µg/mL]	MIC [4] [µg/mL]	MIC [5] [µg/mL]	MIC [6] [µg/mL]	MIC [7] [µg/mL]	MIC [8] [µg/mL]	MIC [9] [µg/mL]	MIC [10] [µg/mL]	other results
C=CCO/N=C1\[C@H](C)C[C@@](C)(OC)[C@H](O[C@@H]2O[C@H](C)C[C@H](N(C)C)[C@H]2O)[C@@H](C)[C@H](OCC#Cc2cncc(C#N)c2)[C@@H](C)C(=O)O[C@H](CC)[C@@]2(C)OC(=O)O[C@@H]2[C@H]1C	256 (≈ 316 µM)	128 (≈ 158 µM)	8 (≈ 9.86 µM)	128 (≈ 158 µM)	128 (≈ 158 µM)	128 (≈ 158 µM)	4 (≈ 4.93 µM)	64 (≈ 78.9 µM)	64 (≈ 78.9 µM)	4 (≈ 4.93 µM)	–
CC[C@H]1OC(=O)[C@H](C)[C@@H](O[C@H]2C[C@@](C)(OC)[C@@H](O)[C@H](C)O2)[C@H](C)[C@@H](O[C@@H]2O[C@H](C)C[C@H](N(C)C)[C@H]2O)[C@](C)(O)C[C@@H](C)CN(C)[C@H](C)[C@@H](O)[C@]1(C)O [AZITHROMYCIN]	> 256	> 256	16 (≈ 21.4 µM)	> 256	> 256	128 (≈ 171 µM)	0.25 (≈ 0.334 µM)	64 (≈ 85.4 µM)	2 (≈ 2.67 µM)	0.25 (≈ 0.334 µM)	–
CC[C@H]1OC(=O)[C@H](C)[C@@H](OC(=O)CCNCCCc2ccc3c(c2)c(=O)c(C(=O)O)cn3C2CC2)[C@H](C)[C@@H](O[C@@H]2O[C@H](C)C[C@H](N(C)C)[C@H]2O)[C@](C)(OC)C[C@@H](C)/C(=N\OC)[C@H](C)[C@H]2OC(=O)O[C@@]21C	–	–	4 (≈ 4.06 µM)	–	–	–	–	–	–	0.5 (≈ 0.508 µM)	MIC [11]: 128 µg/mL (≈ 130 µM); Ratio [12]: 1; MBC [13]: 1 µg/mL (≈ 1.02 µM); MBC [14]: 4 µg/mL (≈ 4.06 µM); MBC [15]: > 256 µg/mL; MIC [16]: 128 µg/mL (≈ 130 µM); MIC [17]: 32 µg/mL (≈ 32.5 µM); Ratio [18]: 2; MBC [19]: 256 µg/mL (≈ 260 µM); MIC [20]: 128 µg/mL (≈ 130 µM); MBC [21]: 32 µg/mL (≈ 32.5 µM); Ratio [22]: 2; MBC [23]: > 256 µg/mL; Ratio [24]: 1
C=CCO/N=C1\[C@H](C)C[C@@](C)(OC)[C@H](O[C@@H]2O[C@H](C)C[C@H](N(C)C)[C@H]2O)[C@@H](C)[C@H](OCC#Cc2ccnc(N)c2)[C@@H](C)C(=O)O[C@H](CC)[C@@]2(C)OC(=O)O[C@@H]2[C@H]1C	256 (≈ 320 µM)	256 (≈ 320 µM)	8 (≈ 9.99 µM)	256 (≈ 320 µM)	256 (≈ 320 µM)	128 (≈ 160 µM)	4 (≈ 4.99 µM)	64 (≈ 79.9 µM)	64 (≈ 79.9 µM)	4 (≈ 4.99 µM)	–
C=CCO/N=C1\[C@H](C)C[C@@](C)(OC)[C@H](O[C@@H]2O[C@H](C)C[C@H](N(C)C)[C@H]2O)[C@@H](C)[C@H](OCC#Cc2cncnc2)[C@@H](C)C(=O)O[C@H](CC)[C@@]2(C)OC(=O)O[C@@H]2[C@H]1C	256 (≈ 325 µM)	256 (≈ 325 µM)	4 (≈ 5.08 µM)	128 (≈ 163 µM)	256 (≈ 325 µM)	64 (≈ 81.3 µM)	4 (≈ 5.08 µM)	64 (≈ 81.3 µM)	64 (≈ 81.3 µM)	4 (≈ 5.08 µM)	–
C=CCO/N=C1\[C@H](C)C[C@@](C)(OC)[C@H](O[C@@H]2O[C@H](C)C[C@H](N(C)C)[C@H]2O)[C@@H](C)[C@H](OCC#Cc2ccc(N)cn2)[C@@H](C)C(=O)O[C@H](CC)[C@@]2(C)OC(=O)O[C@@H]2[C@H]1C	> 256	> 256	8 (≈ 9.99 µM)	128 (≈ 160 µM)	> 256	128 (≈ 160 µM)	4 (≈ 4.99 µM)	64 (≈ 79.9 µM)	64 (≈ 79.9 µM)	4 (≈ 4.99 µM)	–
CC[C@H]1OC(=O)[C@H](C)[C@@H](OC(=O)NCCCc2cncc(N)c2)[C@H](C)[C@@H](O[C@@H]2O[C@H](C)C[C@H](N(C)C)[C@H]2O)[C@](C)(OC)C[C@@H](C)/C(=N\OC)[C@H](C)[C@H]2OC(=O)O[C@@]21C	–	–	4 (≈ 4.87 µM)	–	–	–	–	–	–	0.25 (≈ 0.304 µM)	MBC [13]: 0.5 µg/mL (≈ 0.608 µM); MBC [14]: 8 µg/mL (≈ 9.73 µM); Ratio [18]: 2; MBC [19]: 256 µg/mL (≈ 311 µM); MIC [20]: 256 µg/mL (≈ 311 µM); Ratio [22]: 1

Source: ChEMBL document CHEMBL4346684, “Synthesis and structure-bactericidal activity relationships of non-ketolides: 9-Oxime clarithromycin 11,12-cyclic carbonate featured with three-to eight-atom-length spacers at 3-OH” (Eur J Med Chem, 2019)
